# Test results as given in ChEMBL document CHEMBL1240399.
# Experiments:
# [1] = substrate: CC(C)(O/N=C(\C(=O)N[C@@H]1C(=O)N2C(C(=O)[O-])=C(C[n+]3ccccc3)CS[C@H]12)c1csc(N)n1)C(=O)O; assay: (§1) Ratio of Kcat/Km for Pseudomonas aeruginosa GES-13 beta lactamase assessed as hydrolysis by spectrometry
# Outline: (§2)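 GES-13 expressed in E. coli(pB-ges13), released by sonication in 20 mM Tris pH 8.0, purified by Q-Sepharose (0–1 M NaCl gradient) then S-Sepharose after dialysis against 20 mM MES pH 6.0 (eluted 400–500 mM NaCl); >95% pure by SDS-PAGE. Hydrolysis of penicillin G, nitrocefin, cephalothin, cefotaxime, ceftazidime, aztreonam and imipenem followed spectrophotometrically; kinetic parameters derived.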
# [2] = substrate: CC(=O)OCC1=C(C(=O)O)N2C(=O)[C@@H](NC(=O)Cc3cccs3)[C@H]2SC1; assay: as §1; outline: as §2
# [3] = substrate: CC1(C)S[C@@H]2[C@H](NC(=O)Cc3ccccc3)C(=O)N2[C@H]1C(=O)O; assay: as §1; outline: as §2
# [4] = substrate: CO/N=C(\C(=O)N[C@@H]1C(=O)N2C(C(=O)O)=C(COC(C)=O)CS[C@H]12)c1csc(N)n1; assay: as §1; outline: as §2
# [5] = substrate: O=C(Cc1cccs1)N[C@@H]1C(=O)N2C(C(=O)O)=C(/C=C/c3ccc([N+](=O)[O-])cc3[N+](=O)[O-])CS[C@H]12; assay: as §1; outline: as §2
# [6] = substrate: C[C@H]1[C@H](NC(=O)/C(=N\OC(C)(C)C(=O)O)c2csc(N)n2)C(=O)N1S(=O)(=O)O; assay: as §1; outline: as §2
# [7] = substrate: CC(C)(O/N=C(\C(=O)N[C@@H]1C(=O)N2C(C(=O)[O-])=C(C[n+]3ccccc3)CS[C@H]12)c1csc(N)n1)C(=O)O; assay: (§3) Activity of Pseudomonas aeruginosa GES-13 beta lactamase assessed as hydrolysis by spectrometry; outline: as §2
# [8] = substrate: CC1(C)S[C@@H]2[C@H](NC(=O)Cc3ccccc3)C(=O)N2[C@H]1C(=O)O; assay: as §3; outline: as §2
# [9] = substrate: C[C@@H](O)[C@H]1C(=O)N2C(C(=O)O)=C(SCCNC=N)C[C@H]12; assay: as §3; outline: as §2
# [10] = substrate: CO/N=C(\C(=O)N[C@@H]1C(=O)N2C(C(=O)O)=C(COC(C)=O)CS[C@H]12)c1csc(N)n1; assay: as §3; outline: as §2
# [11] = substrate: O=C(Cc1cccs1)N[C@@H]1C(=O)N2C(C(=O)O)=C(/C=C/c3ccc([N+](=O)[O-])cc3[N+](=O)[O-])CS[C@H]12; assay: as §3; outline: as §2
# [12] = substrate: C[C@H]1[C@H](NC(=O)/C(=N\OC(C)(C)C(=O)O)c2csc(N)n2)C(=O)N1S(=O)(=O)O; assay: as §3; outline: as §2
protein,measurement,setting,value
"Beta-lactamase GES-13 (Pseudomonas aeruginosa), D1MIX9 (protein) MRFIHALLLAGIAHSAYASEKLTFKTDLEKLEREKAAQIGVAIVDPQGEIVAGHRMAQRFAMCSTFKFPLAALVFERIDSGTERGDRKLSYGPDMIVKWSPATERFLASGHMTVLEAAQAAVQLSDNGATNLLLREIGGPAAMTQYFRKIGDSVSRLDRKEPEMNDNTPGDLRDTTTPIAMARTVAKVLYGGALTSTSTHTIERWLIGNQTGDATLRAGFPKDWVVGEKTGTCANGGRNDIGFFKAQERDYAVAVYTTAPKLSAVERDELVASVGQVITQLILSTDK",kcat/Km,[1],130000 M⁻¹ s⁻¹
same,kcat/Km,[2],100000 M⁻¹ s⁻¹
same,kcat/Km,[3],100000 M⁻¹ s⁻¹
same,kcat/Km,[4],1.09e+06 M⁻¹ s⁻¹
same,kcat/Km,[5],150000 M⁻¹ s⁻¹
same,kcat/Km,[6],90000 M⁻¹ s⁻¹
same,Km,[7],229 µM
same,kcat,[7],30.4 s⁻¹
same,Km,[8],139 µM
same,kcat,[8],13.5 s⁻¹
same,kcat,[9],< 0.01 s⁻¹
same,Km,[10],63 µM
same,kcat,[10],69 s⁻¹
same,Km,[11],197 µM
same,kcat,[11],29.3 s⁻¹
same,Km,[12],405 µM
same,kcat,[12],35.6 s⁻¹
